Converted amounts (≈) assume the structure as drawn.
How the values were obtained:
[1] = Free drug concentration in mouse brain; format: ADME, tissue-based; settings: in vivo
Outline: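 Free brain concentration calculated as fu,b × total brain level (μM), mouse 30 mg/kg p.o., 4 h.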

hERG (KCNH2) = hERG (KCNH2) (Homo sapiens, UniProt Q12809); assay: Inhibition of human ERG assessed as inhibition of IKr current at 3 uM by patch express assay
Outline: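 Human ERG: percent inhibition of IKr current at 3 μM.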

[2] = Toxicity in dog assessed as effect on AST level at 10 mg/kg, po; format: organism-based, Canis lupus familiaris; settings: in vivo
Outline: (§1)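 Single oral 10 mg/kg dose in dog; behaviour and appearance observed; plasma liver enzymes ALT and AST monitored.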

Gamma-secretase = assay: Inhibition of gamma secretase in human SKNBE2 cells expressing human APP695 assessed as reduction in Abeta42 levels incubated for 18 hrs by sandwich ELISA
Mus musculus [3] = assay: In vivo inhibition of gamma secretase in mouse assessed as assessed as reduction in Abeta42 levels in brain at 30 mg/kg, po measured after 4 hrs relative to control; format: functional
[4] = Tmax in dog at 10 mg/kg, po; format: ADME, organism-based, Canis lupus familiaris; settings: in vivo
Outline: (§2)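 Dogs given single oral 10 mg/kg dose; plasma concentration followed to obtain Cmax and time of Cmax.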

Mus musculus [5] = assay: In vivo inhibition of gamma secretase in mouse increase in Abeta38 levels in brain at 30 mg/kg, po measured after 4 hrs relative to control; parameters: scale not given: the % may be the effect or the level left
Cytochrome P450 3A4 = Cytochrome P450 3A4 (Homo sapiens, UniProt P08684); assay: Inhibition of CYP3A4 (unknown origin) using midazolam; format: ADME
Cytochrome P450 3A4, sequence (P08684 whole entry): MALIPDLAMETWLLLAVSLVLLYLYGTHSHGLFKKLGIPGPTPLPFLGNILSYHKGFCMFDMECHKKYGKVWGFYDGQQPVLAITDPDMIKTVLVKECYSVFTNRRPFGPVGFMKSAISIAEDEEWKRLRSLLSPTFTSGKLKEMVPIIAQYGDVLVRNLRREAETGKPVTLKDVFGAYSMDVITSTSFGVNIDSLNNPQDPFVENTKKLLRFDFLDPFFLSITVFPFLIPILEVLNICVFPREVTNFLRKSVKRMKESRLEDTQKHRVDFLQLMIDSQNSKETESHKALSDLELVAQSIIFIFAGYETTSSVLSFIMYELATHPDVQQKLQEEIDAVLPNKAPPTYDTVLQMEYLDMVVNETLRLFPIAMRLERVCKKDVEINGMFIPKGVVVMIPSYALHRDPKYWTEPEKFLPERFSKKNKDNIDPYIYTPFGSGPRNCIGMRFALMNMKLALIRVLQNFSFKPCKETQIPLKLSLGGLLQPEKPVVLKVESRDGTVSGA

Cytochrome P450 2C19 = Cytochrome P450 2C19 (Homo sapiens, UniProt P33261); assay: Inhibition of CYP2C19 (unknown origin); format: ADME
Cytochrome P450 2C19, sequence (P33261 whole entry): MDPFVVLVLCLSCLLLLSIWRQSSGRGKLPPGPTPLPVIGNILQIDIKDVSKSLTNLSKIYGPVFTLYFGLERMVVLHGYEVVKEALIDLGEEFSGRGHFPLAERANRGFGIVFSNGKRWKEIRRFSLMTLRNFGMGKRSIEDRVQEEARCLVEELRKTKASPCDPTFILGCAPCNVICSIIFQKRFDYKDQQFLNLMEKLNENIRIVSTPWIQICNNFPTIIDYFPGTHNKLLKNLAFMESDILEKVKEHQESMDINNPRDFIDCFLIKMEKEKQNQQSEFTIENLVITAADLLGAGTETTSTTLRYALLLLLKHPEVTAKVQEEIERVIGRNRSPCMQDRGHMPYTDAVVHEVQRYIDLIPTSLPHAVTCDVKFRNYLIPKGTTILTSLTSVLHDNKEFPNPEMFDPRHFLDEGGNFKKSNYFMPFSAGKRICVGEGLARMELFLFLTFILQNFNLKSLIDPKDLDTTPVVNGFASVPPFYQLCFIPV

Cytochrome P450 2D6 = Cytochrome P450 2D6 (Homo sapiens, UniProt P10635); assay: Inhibition of CYP2D6 (unknown origin); format: ADME
Cytochrome P450 2D6, sequence (P10635 whole entry): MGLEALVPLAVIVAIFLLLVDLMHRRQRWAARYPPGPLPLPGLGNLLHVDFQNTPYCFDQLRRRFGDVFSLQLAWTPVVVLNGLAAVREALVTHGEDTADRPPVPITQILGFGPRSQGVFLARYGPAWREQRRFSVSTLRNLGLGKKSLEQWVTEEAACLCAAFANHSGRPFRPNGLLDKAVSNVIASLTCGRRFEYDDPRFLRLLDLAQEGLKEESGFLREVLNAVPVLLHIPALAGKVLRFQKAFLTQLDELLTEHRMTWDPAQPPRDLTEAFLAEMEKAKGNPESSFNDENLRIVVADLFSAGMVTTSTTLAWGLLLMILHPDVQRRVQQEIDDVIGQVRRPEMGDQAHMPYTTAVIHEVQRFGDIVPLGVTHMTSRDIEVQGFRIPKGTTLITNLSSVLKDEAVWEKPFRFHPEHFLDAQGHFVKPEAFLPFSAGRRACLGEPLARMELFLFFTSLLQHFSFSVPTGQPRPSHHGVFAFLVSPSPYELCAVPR

[6] = Ratio of drug concentration in brain to plasma of mouse at 30 mg/kg, po measured after 4 hrs by LC/MS/MS method; format: ADME, organism-based; settings: read-out: BPR
Outline: (§3)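 Mice dosed orally at 30 mg/kg; plasma and brain sampled 4 h post-dose; compound quantified by qualified research LC–MS/MS; brain/plasma ratio at 4 h.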

[7] = Cmax in dog at 10 mg/kg, po after 1.6 hrs; format: ADME, organism-based, Canis lupus familiaris; parameters: dose 10 mg/kg, route oral; settings: in vivo; outline: as §2
[8] = Metabolic stability in mouse liver microsomes assessed as compound metabolism at 1 uM incubated for 15 mins; format: ADME, Microsome; settings: read-out: Drug metabolism
Outline: (§4)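 Compound at 1 μM incubated 15 min with human, mouse or dog liver microsomes; percent metabolized reported.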

[9] = Lipophilicity, log P of the compound; format: physicochemical; settings: octanol/water
[10] = Drug concentration in mouse plasma at 30 mg/kg, po measured after 4 hrs by LC/MS/MS method; format: ADME, organism-based; outline: as §3
[11] = Fraction of unbound in rat brain
[12] = Inhibition of gamma secretase in mouse Neuro2 cells expressing endogenous levels of amyloid precursor protein assessed as reduction in Abeta42 levels incubated for 18 hrs by sandwich ELISA; format: cell-based
Outline: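 IC50 as concentration reducing Aβ42 by 50%; mean of at least 2 determinations; mouse assay.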

[13] = Toxicity in dog assessed as effect on ALT level at 10 mg/kg, po; format: organism-based, Canis lupus familiaris; settings: in vivo; outline: as §1
[14] = Toxicity in dog assessed as effect on appearance at 10 mg/kg, po; format: organism-based, Canis lupus familiaris; settings: in vivo; outline: as §1
[15] = Kinetic solubility of the compound in pH 7.4 buffer; format: physicochemical; settings: read-out: Kinetic_solubility
[16] = Toxicity in dog assessed as effect on behavior at 10 mg/kg, po; format: organism-based, Canis lupus familiaris; settings: in vivo; outline: as §1
[17] = Metabolic stability in human liver microsomes assessed as compound metabolism at 1 uM incubated for 15 mins; format: ADME, Microsome; settings: read-out: Drug metabolism; outline: as §4
[18] = target: Voltage-gated inwardly rectifying potassium channel KCNH2 (Homo sapiens, UniProt Q12809); assay: Inhibition of human ERG by receptor binding assay
Voltage-gated inwardly rectifying potassium channel KCNH2, sequence (Q12809 whole entry): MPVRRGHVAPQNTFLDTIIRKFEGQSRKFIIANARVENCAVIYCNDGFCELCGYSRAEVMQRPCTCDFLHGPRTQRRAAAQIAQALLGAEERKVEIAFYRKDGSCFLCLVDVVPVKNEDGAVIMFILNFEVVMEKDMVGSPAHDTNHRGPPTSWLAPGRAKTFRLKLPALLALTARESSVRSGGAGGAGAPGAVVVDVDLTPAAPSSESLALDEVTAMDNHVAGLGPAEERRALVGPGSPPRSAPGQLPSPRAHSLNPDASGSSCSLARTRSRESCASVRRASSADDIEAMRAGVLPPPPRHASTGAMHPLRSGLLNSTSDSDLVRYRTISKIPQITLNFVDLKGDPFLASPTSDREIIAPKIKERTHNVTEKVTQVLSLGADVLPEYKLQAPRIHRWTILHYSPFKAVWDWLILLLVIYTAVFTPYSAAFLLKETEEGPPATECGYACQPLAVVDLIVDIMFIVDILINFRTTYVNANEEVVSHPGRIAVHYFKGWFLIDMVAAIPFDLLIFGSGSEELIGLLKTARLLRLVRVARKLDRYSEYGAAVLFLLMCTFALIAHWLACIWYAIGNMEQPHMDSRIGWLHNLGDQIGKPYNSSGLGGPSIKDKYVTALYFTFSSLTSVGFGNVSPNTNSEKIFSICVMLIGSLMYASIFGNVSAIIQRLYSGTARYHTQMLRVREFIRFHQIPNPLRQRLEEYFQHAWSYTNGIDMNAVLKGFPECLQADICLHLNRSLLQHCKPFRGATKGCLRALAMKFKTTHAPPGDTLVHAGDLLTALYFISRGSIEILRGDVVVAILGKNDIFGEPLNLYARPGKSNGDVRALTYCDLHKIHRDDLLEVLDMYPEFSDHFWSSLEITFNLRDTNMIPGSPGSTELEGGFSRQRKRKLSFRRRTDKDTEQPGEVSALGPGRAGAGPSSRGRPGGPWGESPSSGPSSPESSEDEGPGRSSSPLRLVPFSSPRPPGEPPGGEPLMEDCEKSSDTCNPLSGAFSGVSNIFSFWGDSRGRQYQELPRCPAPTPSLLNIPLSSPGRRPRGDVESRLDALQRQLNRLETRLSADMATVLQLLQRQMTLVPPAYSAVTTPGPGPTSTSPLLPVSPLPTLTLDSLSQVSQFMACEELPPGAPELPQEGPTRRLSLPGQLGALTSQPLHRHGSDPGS
Outline: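 Receptor binding on human hERG channel; IC50 reported.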

Cytochrome P450 1A2 = target: T1, Cytochrome P450 1A2 (Homo sapiens, UniProt P05177); assay: Inhibition of CYP1A2 (unknown origin); format: ADME
T1 sequence (P05177 whole entry): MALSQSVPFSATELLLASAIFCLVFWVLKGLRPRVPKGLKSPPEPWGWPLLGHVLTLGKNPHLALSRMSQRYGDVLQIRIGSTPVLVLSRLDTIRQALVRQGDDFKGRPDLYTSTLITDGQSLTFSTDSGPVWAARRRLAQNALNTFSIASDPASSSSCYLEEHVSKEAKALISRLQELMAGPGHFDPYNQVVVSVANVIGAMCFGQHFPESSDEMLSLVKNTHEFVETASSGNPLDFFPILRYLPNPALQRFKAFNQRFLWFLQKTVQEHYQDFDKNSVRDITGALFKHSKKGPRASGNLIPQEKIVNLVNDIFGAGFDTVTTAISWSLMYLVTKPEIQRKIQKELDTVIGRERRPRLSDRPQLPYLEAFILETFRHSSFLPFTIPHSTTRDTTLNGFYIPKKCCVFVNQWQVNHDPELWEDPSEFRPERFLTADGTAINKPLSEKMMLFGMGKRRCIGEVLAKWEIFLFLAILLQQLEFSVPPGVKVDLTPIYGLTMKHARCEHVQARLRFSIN

Canis familiaris [19] = assay: In vivo inhibition of gamma secretase in dog assessed as assessed as increase in Abeta38 levels in CSF at 10 mg/kg, po measured after 8 hrs relative to control; format: functional, Canis lupus familiaris; parameters: scale not given: the % may be the effect or the level left
Cytochrome P450 2C8 = target: T2, Cytochrome P450 2C8 (Homo sapiens, UniProt P10632); assay: Inhibition of CYP2C8 (unknown origin); format: ADME
T2 sequence (P10632 whole entry): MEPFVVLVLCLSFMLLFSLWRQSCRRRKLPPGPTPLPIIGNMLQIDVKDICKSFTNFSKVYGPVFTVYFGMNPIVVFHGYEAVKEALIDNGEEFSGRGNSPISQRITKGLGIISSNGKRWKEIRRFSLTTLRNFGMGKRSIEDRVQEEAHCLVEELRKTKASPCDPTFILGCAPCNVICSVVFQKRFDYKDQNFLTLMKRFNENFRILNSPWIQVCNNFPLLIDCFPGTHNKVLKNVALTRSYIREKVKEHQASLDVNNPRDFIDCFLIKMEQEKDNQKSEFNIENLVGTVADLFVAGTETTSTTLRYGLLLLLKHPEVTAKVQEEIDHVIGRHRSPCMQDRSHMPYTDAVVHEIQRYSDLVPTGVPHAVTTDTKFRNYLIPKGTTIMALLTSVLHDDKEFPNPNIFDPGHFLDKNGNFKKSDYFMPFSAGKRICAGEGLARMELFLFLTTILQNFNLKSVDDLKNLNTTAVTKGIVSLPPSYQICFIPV

Cytochrome P450 2C9 = Cytochrome P450 2C9 (Homo sapiens, UniProt P11712); assay: Inhibition of CYP2C9 (unknown origin); format: ADME
Cytochrome P450 2C9, sequence (P11712 whole entry): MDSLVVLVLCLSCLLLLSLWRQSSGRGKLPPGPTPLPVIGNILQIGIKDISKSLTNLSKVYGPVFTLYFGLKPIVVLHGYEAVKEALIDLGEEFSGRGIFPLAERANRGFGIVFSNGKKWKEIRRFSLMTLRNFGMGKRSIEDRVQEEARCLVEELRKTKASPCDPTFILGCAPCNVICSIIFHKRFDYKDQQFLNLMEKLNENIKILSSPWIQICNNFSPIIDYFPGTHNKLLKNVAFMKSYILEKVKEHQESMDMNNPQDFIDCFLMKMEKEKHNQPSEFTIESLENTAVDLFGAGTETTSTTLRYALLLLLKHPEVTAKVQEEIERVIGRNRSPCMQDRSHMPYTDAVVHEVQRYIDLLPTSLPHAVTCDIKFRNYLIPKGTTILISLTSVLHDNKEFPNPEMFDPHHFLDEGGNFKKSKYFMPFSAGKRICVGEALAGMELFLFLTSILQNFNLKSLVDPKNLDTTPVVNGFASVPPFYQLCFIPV

[20] = Metabolic stability in dog liver microsomes assessed as compound metabolism at 1 uM incubated for 15 mins; format: ADME, Canis lupus familiaris, Microsome; settings: read-out: Drug metabolism; outline: as §4
[21] = Drug concentration in mouse brain at 30 mg/kg, po measured after 4 hrs by LC/MS/MS method; format: ADME, organism-based; settings: read-out: Drug uptake; outline: as §3
Canis familiaris [22] = assay: In vivo inhibition of gamma secretase in dog assessed as assessed as reduction in Abeta42 levels in cerebrospinal fluid at 10 mg/kg, po measured after 8 hrs relative to control; settings: Canis lupus familiaris

hERG (KCNH2), sequence (Q12809 whole entry): as the sequence (Q12809 whole entry) above

- Drug uptake(free) [1]: 0.026 µM
- IC50 (Gamma-secretase): 0.014 µM
- Tmax [4]: 1.6 h
- IC50 (Cytochrome P450 3A4): > 10 µM
- IC50 (Cytochrome P450 2C19): 8.3 µM
- IC50 (Cytochrome P450 2D6): 9.8 µM
- Kp at 4 h [6]: 1.46
- Cmax [7]: 2.4 µM
- metabolised at 0.25 h, 1 µM [8]: 27%
- logP [9]: 4.19
- concentration at 4 h [10]: 8.2 to 12.1 µM
- Fu [11]: 0.22%
- IC50 [12]: 0.017 µM
- solubility kinetic [15]: 6 µM (≈ 2.41 µg/mL)
- metabolised at 0.25 h, 1 µM [17]: 18%
- IC50 (Cytochrome P450 1A2): > 10 µM
- IC50 (Cytochrome P450 2C8): 1.3 µM
- IC50 (Cytochrome P450 2C9): 5.9 µM
- metabolised at 0.25 h, 1 µM [20]: 29%
- concentration at 4 h [21]: 8.25 to 12 µM
SMILES: COc1c(C#N)ccc2[nH]c(-c3cn4c(n3)[C@H](c3cccc(F)c3C)OCC4)cc12
- inhibition at 3 µM (hERG (KCNH2)): 31%
- Activity [2]: Non-Toxic
- inhibition in vivo at 30 mg/kg (Mus musculus [3]): 66%
- Activity (Mus musculus [5]): 40%
- Activity [13]: Non-Toxic
- Activity [14]: Non-Toxic
- Activity [16]: Non-Toxic
- IC50 [18]: 5.29 µM
- Activity (Canis familiaris [19]): 40%
- inhibition in vivo at 10 mg/kg (Canis familiaris [22]): 37%

— ChEMBL document CHEMBL4387734, “Design and synthesis of a novel series of cyanoindole derivatives as potent γ-secretase modulators” (Bioorg Med Chem Lett, 2019)
